Columns and labels:
Format in all cases: functional
Parameters in all cases: scale not given: the % may be the effect or the level left
[1] = test system: RXF 393; experiment: Growth inhibition of human RXF393 cells assessed tumor cell growth at 10^-5 M
Method in brief: (§1)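 NCI 60-human-tumor-cell-line panel screen. Each compound was tested at a single concentration of 10^-5 M, and percent growth of tumor cells was recorded for each cell line. Growth inhibition was expressed from these percent-growth values.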

[2] = test system: DU-145; experiment: Growth inhibition of human DU145 cells assessed tumor cell growth at 10^-5 M; method in brief: as §1
[3] = test system: NCI-H23; experiment: Growth inhibition of human NCI-H23 cells assessed tumor cell growth at 10^-5 M; method in brief: as §1
[4] = test system: LOX IMVI; experiment: Growth inhibition of human LOXIMVI cells assessed tumor cell growth at 10^-5 M; method in brief: as §1
[5] = test system: SF-295; experiment: Growth inhibition of human SF295 cells assessed tumor cell growth at 10^-5 M; method in brief: as §1
[6] = test system: NCI/ADR-RES; experiment: Growth inhibition of human NCI/ADR-RES cells assessed tumor cell growth at 10^-5 M; method in brief: as §1
[7] = test system: CCRF-CEM; experiment: Growth inhibition of human CCRF-CEM cells assessed tumor cell growth at 10^-5 M; method in brief: as §1
[8] = test system: A498; experiment: Growth inhibition of human A498 cells assessed tumor cell growth at 10^-5 M; method in brief: as §1
[9] = test system: EKVX; experiment: Growth inhibition of human EKVX cells assessed tumor cell growth at 10^-5 M; method in brief: as §1
[10] = test system: MDA-MB-468; experiment: Growth inhibition of human MDA-MB-468 cells assessed tumor cell growth at 10^-5 M; method in brief: as §1
[11] = test system: BT-549; experiment: Growth inhibition of human BT549 cells assessed tumor cell growth at 10^-5 M; method in brief: as §1
[12] = test system: MOLT-4; experiment: Growth inhibition of human MOLT4 cells assessed tumor cell growth at 10^-5 M; method in brief: as §1
[13] = test system: SNB-19; experiment: Growth inhibition of human SNB19 cells assessed tumor cell growth at 10^-5 M
Method in brief: (§2)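 Single-dose screen at 10^-5 M across the 60 human tumor cell line panel, run to NCI standards. The value is the percent growth of each cell line in the presence of compound. Compounds active at this dose moved on to five-concentration testing (10^-4 to 10^-8 M).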

[14] = test system: HOP-62; experiment: Growth inhibition of human HOP62 cells assessed tumor cell growth at 10^-5 M; method in brief: as §1
[15] = test system: HCT-15; experiment: Growth inhibition of human HCT15 cells assessed tumor cell growth at 10^-5 M; method in brief: as §1
[16] = test system: HCT-116; experiment: Growth inhibition of human HCT116 cells assessed tumor cell growth at 10^-5 M; method in brief: as §1
[17] = test system: HT-29; experiment: Growth inhibition of human HT-29 cells assessed tumor cell growth at 10^-5 M; method in brief: as §1
[18] = test system: OVCAR-4; experiment: Growth inhibition of human OVCAR4 cells assessed tumor cell growth at 10^-5 M; method in brief: as §1
[19] = test system: SF-268; experiment: Growth inhibition of human SF268 cells assessed tumor cell growth at 10^-5 M; method in brief: as §1
[20] = test system: HOP-92; experiment: Growth inhibition of human HOP92 cells assessed tumor cell growth at 10^-5 M; method in brief: as §1
[21] = test system: SNB-75; experiment: Growth inhibition of human SNB75 cells assessed tumor cell growth at 10^-5 M; method in brief: as §2
[22] = test system: UACC-62; experiment: Growth inhibition of human UACC62 cells assessed tumor cell growth at 10^-5 M; method in brief: as §2
[23] = test system: Malme-3M; experiment: Growth inhibition of human MALME-3M cells assessed tumor cell growth at 10^-5 M; method in brief: as §1
[24] = test system: SN12C; experiment: Growth inhibition of human SN12C cells assessed tumor cell growth at 10^-5 M; method in brief: as §1
[25] = test system: HCC 2998; experiment: Growth inhibition of human HCC2998 cells assessed tumor cell growth at 10^-5 M; method in brief: as §1
[26] = test system: UACC-257; experiment: Growth inhibition of human UACC257 cells assessed tumor cell growth at 10^-5 M; method in brief: as §2
[27] = test system: MDA-MB-435; experiment: Growth inhibition of human MDA-MB-435 cells assessed tumor cell growth at 10^-5 M; method in brief: as §1
[28] = test system: OVCAR-8; experiment: Growth inhibition of human OVCAR8 cells assessed tumor cell growth at 10^-5 M; method in brief: as §1
[29] = test system: CAKI-1; experiment: Growth inhibition of human Caki1 cells assessed tumor cell growth at 10^-5 M; method in brief: as §1
[30] = test system: NCI-H226; experiment: Growth inhibition of human NCI-H226 cells assessed tumor cell growth at 10^-5 M; method in brief: as §1
[31] = test system: SK-OV-3; experiment: Growth inhibition of human SKOV3 cells assessed tumor cell growth at 10^-5 M; method in brief: as §1
[32] = Growth inhibition of human […] cells assessed tumor cell growth at 10^-5 M; method in brief: as §1
[33] = test system: MDA-MB-231; experiment: Growth inhibition of human MDA-MB-231 cells assessed tumor cell growth at 10^-5 M; method in brief: as §1
[34] = test system: COLO 205; experiment: Growth inhibition of human COLO205 cells assessed tumor cell growth at 10^-5 M; method in brief: as §1
[35] = test system: NCI-H460; experiment: Growth inhibition of human NCI-H460 cells assessed tumor cell growth at 10^-5 M; method in brief: as §1
[36] = test system: 786-0; experiment: Growth inhibition of human 786-0 cells assessed tumor cell growth at 10^-5 M; method in brief: as §1
[37] = test system: SF-539; experiment: Growth inhibition of human SF539 cells assessed tumor cell growth at 10^-5 M; method in brief: as §1
[38] = test system: NCI-H322M; experiment: Growth inhibition of human NCI-H322M cells assessed tumor cell growth at 10^-5 M; method in brief: as §1
[39] = test system: UO-31; experiment: Growth inhibition of human UO31 cells assessed tumor cell growth at 10^-5 M; method in brief: as §2
[40] = test system: SK-MEL-5; experiment: Growth inhibition of human SK-MEL-5 cells assessed tumor cell growth at 10^-5 M; method in brief: as §1
[41] = test system: SK-MEL-2; experiment: Growth inhibition of human SK-MEL-2 cells assessed tumor cell growth at 10^-5 M; method in brief: as §1
[42] = test system: OVCAR-5; experiment: Growth inhibition of human OVCAR5 cells assessed tumor cell growth at 10^-5 M; method in brief: as §1
[43] = test system: K562; experiment: Growth inhibition of human K562 cells assessed tumor cell growth at 10^-5 M; method in brief: as §1
[44] = test system: T47D; experiment: Growth inhibition of human T47D cells assessed tumor cell growth at 10^-5 M; method in brief: as §2
[45] = test system: MCF7; experiment: Growth inhibition of human MCF7 cells assessed tumor cell growth at 10^-5 M; method in brief: as §1
[46] = test system: ACHN; experiment: Growth inhibition of human ACHN cells assessed tumor cell growth at 10^-5 M; method in brief: as §1
[47] = test system: OVCAR-3; experiment: Growth inhibition of human OVCAR3 cells assessed tumor cell growth at 10^-5 M; method in brief: as §1
[48] = test system: U-251; experiment: Growth inhibition of human U251 cells assessed tumor cell growth at 10^-5 M; method in brief: as §2
[49] = test system: KM12; experiment: Growth inhibition of human KM12 cells assessed tumor cell growth at 10^-5 M; method in brief: as §1
[50] = test system: M14; experiment: Growth inhibition of human M14 cells assessed tumor cell growth at 10^-5 M; method in brief: as §1
[51] = test system: A549; experiment: Growth inhibition of human A549 cells assessed tumor cell growth at 10^-5 M; method in brief: as §1
[52] = test system: HL-60(TB); experiment: Growth inhibition of human HL-60(TB) cells assessed tumor cell growth at 10^-5 M
Method in brief: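 HL-60(TB), part of the 60-line panel, tested at a single concentration of 10^-5 M. The read-out is percent tumor cell growth relative to untreated growth.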

CC1=NN(c2cccc(Cl)c2)C(=O)/C1=C\c1c[nH]c2ccccc12
Activity [1]: 99.54% | Activity [2]: 121.25% | Activity [3]: 117.91% | Activity [4]: 99.88% | Activity [5]: 116.2% | Activity [6]: 101.48% | Activity [7]: 142.91% | Activity [8]: 100.75% | Activity [9]: 79.28% | Activity [10]: 104.9% | Activity [11]: 117.3% | Activity [12]: 159.76% | Activity [13]: 111.33% | Activity [14]: 83.26% | Activity [15]: 103.61% | Activity [16]: 101.89% | Activity [17]: 114.3% | Activity [18]: 104.32% | Activity [19]: 107.91% | Activity [20]: 72.8% | Activity [21]: 91.42% | Activity [22]: 83.26% | Activity [23]: 114.52% | Activity [24]: 200.78% | Activity [25]: 88.48% | Activity [26]: 122.98% | Activity [27]: 108.89% | Activity [28]: 107.69% | Activity [29]: 155.88% | Activity [30]: 76.77% | Activity [31]: 99.61% | Activity [32]: 103.27% | Activity [33]: 72.74% | Activity [34]: 122.84% | Activity [35]: 109.9% | Activity [36]: 98.46% | Activity [37]: 100.44% | Activity [38]: 106.34% | Activity [39]: 88.75% | Activity [40]: 102.28% | Activity [41]: 120.43% | Activity [42]: 98.5% | Activity [43]: 128.85% | Activity [44]: 83.89% | Activity [45]: 76.22% | Activity [46]: 84.34% | Activity [47]: 105.19% | Activity [48]: 103.49% | Activity [49]: 106.96% | Activity [50]: 99.91% | Activity [51]: 109.06% | Activity [52]: 124.41%

From ChEMBL document CHEMBL1811814, “Synthesis and evaluation of indole, pyrazole, chromone and pyrimidine based conjugates for tumor growth inhibitory activities--development of highly efficacious cytotoxic agents” (Eur J Med Chem, 2010)
